From ChEMBL document CHEMBL4028900, “Design of Novel 3-Pyrimidinylazaindole CDK2/9 Inhibitors with Potent In Vitro and In Vivo Antitumor Efficacy in a Triple-Negative Breast Cancer Model” (J Med Chem, 2017)

Key:
[1] = target: CDK9/cyclin T1 (Homo sapiens) (UniProt O60563+P50750); conditions: at 500 nM
[2] = target: CDK2/Cyclin A2 (Homo sapiens) (UniProt P24941+P20248); conditions: at 500 nM
[3] = target: CDK9/cyclin T1 (Homo sapiens, UniProt P50750); assay type: protein-complex assay
[4] = target: CDK2/Cyclin A2 (Homo sapiens, UniProt P24941); experiment: Inhibition of CDK2/cyclin A (unknown origin) using histone H1 as substrate after 30 mins in presence of [33P]-gamma-ATP; assay type: protein-complex assay
[5] = system: HCT-116; experiment: Antiproliferative activity against human HCT116 cells after 72 hrs by SRB assay; conditions: HCT-116, 72 h
[6] = system: SH-SY5Y; experiment: Antiproliferative activity against human SH-SY5Y cells after 24 hrs by MTT assay; assay type: functional, cell-based
[7] = system: Mus musculus; experiment: Half life in BALB/c mouse at 5 mg/kg, ip by LC/MS-MS analysis; assay type: ADME, organism-based; conditions: in vivo
[8] = system: Mus musculus; experiment: AUC (0 to infinity) in BALB/c mouse at 5 mg/kg, ip by LC/MS-MS analysis; assay type: ADME, organism-based; set-up: dose 5 mg/kg, route intraperitoneal, time infinity; conditions: in vivo
[9] = Plasma concentration in BALB/c mouse at 5 mg/kg, ip at 4 hrs by LC/MS-MS analysis; assay type: ADME, organism-based
[10] = AUC (0 to infinity) in BALB/c mouse at 2.5 mg/kg, iv by LC/MS-MS analysis; assay type: ADME, organism-based; set-up: dose 2.5 mg/kg, time infinity, route intravenous; conditions: in vivo
[11] = Clearance in BALB/c mouse at 2.5 mg/kg, iv by LC/MS-MS analysis; assay type: ADME, organism-based; conditions: in vivo
[12] = Plasma concentration in BALB/c mouse at 2.5 mg/kg, iv at 0.25 hrs by LC/MS-MS analysis; assay type: ADME, organism-based
[13] = Volume of distribution in BALB/c mouse at 2.5 mg/kg, iv by LC/MS-MS analysis; assay type: ADME, organism-based; conditions: in vivo
[14] = system: Mus musculus; experiment: Clearance in BALB/c mouse at 5 mg/kg, ip by LC/MS-MS analysis; assay type: ADME, organism-based; conditions: in vivo
[15] = system: Mus musculus; experiment: Volume of distribution in BALB/c mouse at 5 mg/kg, ip by LC/MS-MS analysis; assay type: ADME, organism-based; conditions: in vivo
[16] = Plasma concentration in BALB/c mouse at 5 mg/kg, ip at 1 hr by LC/MS-MS analysis; assay type: ADME, organism-based
[17] = AUC (0 to t) in BALB/c mouse at 2.5 mg/kg, iv by LC/MS-MS analysis; assay type: ADME, organism-based; conditions: in vivo
[18] = AUC (0 to t) in BALB/c mouse at 5 mg/kg, ip by LC/MS-MS analysis; assay type: ADME, organism-based; conditions: in vivo
[19] = Plasma concentration in BALB/c mouse at 5 mg/kg, ip at 0.25 hrs by LC/MS-MS analysis; assay type: ADME, organism-based
[20] = Plasma concentration in BALB/c mouse at 2.5 mg/kg, iv at 2 hrs by LC/MS-MS analysis; assay type: ADME, organism-based
[21] = Initial concentration in BALB/c mouse at 2.5 mg/kg, iv by LC/MS-MS analysis; assay type: ADME, organism-based; conditions: in vivo
[22] = Plasma concentration in BALB/c mouse at 5 mg/kg, ip at 2 hrs by LC/MS-MS analysis; assay type: ADME, organism-based
[23] = Half life in BALB/c mouse at 2.5 mg/kg, iv by LC/MS-MS analysis; assay type: ADME, organism-based; conditions: in vivo
[24] = system: 4T1; experiment: Antitumor activity against mouse 4T1 cells allografted in iv dosed Balb/C mouse assessed as tumor growth inhibition administered every 3 days for 21 days measured 2 times for every week during dosing; assay type: functional, organism-based
In short: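 4T1 cells were grown in RPMI-1640 with 10% FBS, pyruvate and NEAA at 37 °C and 5% CO2. Female Balb/C mice received 1×10^6 cells into the second mammary fat pad. At about 100 mm3, mice were grouped five per group and dosed by tail vein in 200 µL (PBS diluent) every three days for 21 days. Tumor volume (L×B²/2, caliper) and body weight were taken twice weekly. The experiment was repeated twice.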

[25] = Plasma concentration in BALB/c mouse at 2.5 mg/kg, iv at 0.5 hrs by LC/MS-MS analysis; assay type: ADME, organism-based
[26] = Plasma concentration in BALB/c mouse at 2.5 mg/kg, iv at 1 hr by LC/MS-MS analysis; assay type: ADME, organism-based
[27] = Plasma concentration in BALB/c mouse at 5 mg/kg, ip at 0.5 hrs by LC/MS-MS analysis; assay type: ADME, organism-based
[28] = Plasma concentration in BALB/c mouse at 2.5 mg/kg, iv at […] by LC/MS-MS analysis; assay type: ADME, organism-based

Chain of CDK9/cyclin T1 (O60563 whole entry): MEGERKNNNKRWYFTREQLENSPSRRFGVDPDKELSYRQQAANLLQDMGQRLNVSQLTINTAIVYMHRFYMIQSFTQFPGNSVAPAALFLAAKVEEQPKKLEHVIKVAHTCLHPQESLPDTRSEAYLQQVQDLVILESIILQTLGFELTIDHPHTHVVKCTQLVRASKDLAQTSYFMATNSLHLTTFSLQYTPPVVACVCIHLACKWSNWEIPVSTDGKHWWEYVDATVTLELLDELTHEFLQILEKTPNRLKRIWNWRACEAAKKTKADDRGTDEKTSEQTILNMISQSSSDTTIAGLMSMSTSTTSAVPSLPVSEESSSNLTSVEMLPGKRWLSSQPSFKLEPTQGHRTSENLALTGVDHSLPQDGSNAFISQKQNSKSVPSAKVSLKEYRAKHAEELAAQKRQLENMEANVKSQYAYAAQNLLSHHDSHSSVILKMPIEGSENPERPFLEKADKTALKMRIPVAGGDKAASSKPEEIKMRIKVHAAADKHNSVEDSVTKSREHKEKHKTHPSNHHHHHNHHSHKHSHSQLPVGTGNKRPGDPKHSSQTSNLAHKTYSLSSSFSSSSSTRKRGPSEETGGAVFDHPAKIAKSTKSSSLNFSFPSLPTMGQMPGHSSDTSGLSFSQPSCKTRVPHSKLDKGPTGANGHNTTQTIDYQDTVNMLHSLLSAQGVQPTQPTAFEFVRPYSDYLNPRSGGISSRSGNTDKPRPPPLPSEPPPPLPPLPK
Chain of CDK9/cyclin T1 (P50750 whole entry): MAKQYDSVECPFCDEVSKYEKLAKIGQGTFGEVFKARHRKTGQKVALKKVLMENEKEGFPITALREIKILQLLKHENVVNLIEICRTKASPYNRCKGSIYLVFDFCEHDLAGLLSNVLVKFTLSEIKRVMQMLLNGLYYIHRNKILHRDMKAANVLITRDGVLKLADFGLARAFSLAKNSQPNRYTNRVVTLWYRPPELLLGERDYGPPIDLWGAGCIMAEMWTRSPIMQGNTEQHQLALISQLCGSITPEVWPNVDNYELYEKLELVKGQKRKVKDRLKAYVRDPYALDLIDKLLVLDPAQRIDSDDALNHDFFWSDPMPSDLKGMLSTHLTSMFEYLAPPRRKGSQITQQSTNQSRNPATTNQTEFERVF

Nc1nccc(-c2cn(S(=O)(=O)c3ccc4c(c3)OCCO4)c3ncccc23)n1
inhibition [1]: 52.2% | inhibition [2]: 48.7%

Nc1nccc(-c2c[nH]c3ncc(-c4cccc5ccccc45)cc23)n1
IC50 [3]: 159 nM | IC50 [4]: 182 nM | inhibition [1]: 84% | inhibition [2]: 79.2%

Nc1nccc(-c2c[nH]c3ncc(-c4ccc(OC(F)(F)F)cc4)cc23)n1
IC50 [5]: 1500 nM | IC50 [6]: 400 nM

Cc1cccc(-c2cnc3[nH]cc(-c4ccnc(N)n4)c3c2)c1
inhibition [1]: 82.6% | inhibition [2]: 84.8%

Nc1nccc(-c2c[nH]c3ncc(-c4ccc(F)cc4)cc23)n1
t1/2 [7]: 4.4 h | AUC [8]: 504.3 ng·h/mL | concentration at 4 h [9]: 40.7 ng/mL | AUC(0-inf) [10]: 795 ng·h/mL | clearance [11]: 51.7 mL/min/kg | concentration at 0.25 h [12]: 311 ng/mL | Vd [13]: 11.3 L/kg | CL [14]: 15 mL/min/kg | Vd [15]: 63.6 L/kg | concentration at 1 h [16]: 61.6 ng/mL | AUC(0-t) [17]: 437 ng·h/mL | AUC(0-t) [18]: 244 ng·h/mL | concentration at 0.25 h [19]: 162 ng/mL | concentration at 2 h [20]: 99.6 ng/mL | C0 [21]: 1470 ng/mL | concentration at 2 h [22]: 59.1 ng/mL | half-life [23]: 2.5 h | TGI [24]: Dose-dependent effect | concentration at 0.5 h [25]: 168 ng/mL | concentration at 1 h [26]: 132 ng/mL | concentration at 0.5 h [27]: 73 ng/mL | concentration at […] [28]: 797 ng/mL

Nc1nccc(-c2cn(S(=O)(=O)c3ccc(OC(F)(F)F)cc3)c3ncccc23)n1
inhibition [1]: 54.4% | inhibition [2]: 31.3%

Cn1cncc1S(=O)(=O)n1cc(-c2ccnc(N)n2)c2cccnc21
inhibition [1]: 50.3% | inhibition [2]: 55.2%

CC(=O)Nc1ccc(S(=O)(=O)n2cc(-c3ccnc(N)n3)c3cccnc32)cc1
inhibition [1]: 44.2% | inhibition [2]: 36.3%

Nc1nccc(-c2cn(S(=O)(=O)c3ccc(Br)cc3)c3ncccc23)n1
inhibition [1]: 31.2% | inhibition [2]: 28.1%

Nc1nccc(-c2c[nH]c3ncc(-c4cccc(C(F)(F)F)c4)cc23)n1
IC50 [3]: 47 nM | IC50 [4]: 10 nM | inhibition [1]: 86.5% | inhibition [2]: 93.4%

CN1CCN(c2nccc(-c3c[nH]c4ncccc34)n2)CC1
IC50 [3]: 700 nM | IC50 [4]: 350 nM | inhibition [1]: 70.5% | inhibition [2]: 71.6%

COc1ccc(CCNc2nccc(-c3c[nH]c4ncccc34)n2)cc1OC
IC50 [3]: 59 nM | IC50 [4]: 22 nM | inhibition [1]: 85% | inhibition [2]: 89.2%

Nc1nccc(-c2cn(S(=O)(=O)c3ccc(C(F)(F)F)cc3)c3ncccc23)n1
inhibition [1]: 50.9% | inhibition [2]: 28.4%

c1cnc2[nH]cc(-c3ccnc(N4CCCC4)n3)c2c1
IC50 [3]: 450 nM | IC50 [4]: 160 nM | inhibition [1]: 77.2% | inhibition [2]: 78.3%

COc1ccc2ccccc2c1-c1cnc2[nH]cc(-c3ccnc(N)n3)c2c1
IC50 [3]: 625 nM | IC50 [4]: 1090 nM | inhibition [1]: 47.4% | inhibition [2]: 24.2%
